Data set [1] concerns HeLa cells. It counts as cell-based. As to conditions: Ru 100 μM + HCPs 300 μM; for Nuclear uptake of [Ru(bpy)2(dppz)]^2+ in full medium: full medium containing serum, CLSM.
Data set [2] is described as follows: n-Octanol/aqueous partitioning. It counts as physicochemical. As to conditions: n-octanol / Tris–HCl buffer 10 mM pH 7.4, Ru 100 μM. The procedure, abridged: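 Shake-flask partitioning of the Ru complex between n-octanol and aqueous Tris–HCl (10 mM, pH 7.4), run with or without highly chlorinated phenols (penta-, tetra- or trichlorophenols) at different Ru:phenol ratios. The complex was quantified in each phase by UV-vis absorbance. Ion-pair lipophilicity is reported as n-octanol-phase absorption intensity at Ru/phenol 1:10, multiplied by 10.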

For data set [3] the following is noted: ref [52]; cited from earlier work.
The conditions of data set [4]: ref [53],[54]; cited from earlier work.

The term pKa denotes the negative logarithm of the acid dissociation constant. Turning to `Oc1cc(Cl)c(Cl)c(Cl)c1Cl` [2,3,4,5-TeCP, 2,3,4,5-tetrachlorophenol], the “Nuclear uptake of [Ru(bpy)2(dppz)]^2+ in full medium” value in data set [1] is reported as “facilitated”. Further, the “Cellular and nuclear uptake of [Ru(bpy)2(dppz)]^2+ by luminescence” value in data set [1] (serum-free medium, flow cytometry and CLSM) is recorded as “most effective”. Further, the “Lipophilicity of the ion-pairing complex formed with [Ru(bpy)2(dppz)]Cl2” value in data set [2] is recorded as “least hydrophobic”. The “log Kow” value in data set [3] is listed as 4.95. The pKa in data set [4] was 5.64.
In the case of `Oc1c(Cl)c(Cl)c(Cl)c(Cl)c1Cl` [PCP, pentachlorophenol], the “Nuclear uptake of [Ru(bpy)2(dppz)]^2+ in full medium” value in data set [1] is recorded as “facilitated”. Besides, in data set [2], the “Lipophilicity of the ion-pairing complex formed with [Ru(bpy)2(dppz)]Cl2” value is recorded as “most lipophilic”. For the same compound, the “log Kow” value in data set [3] was 5.01.

The values above are taken from paper PMC6847114 (Nucleic Acids Research, 2019).
